Data on 2 compounds can be found in ChEMBL document CHEMBL1157090, “Diarylheptanoid from Pleuranthodium racemigerum with in vitro prostaglandin E(2) inhibitory and cytotoxic activity” (J Nat Prod, 2010).

For experiment [1], the system named is NIH3T3. The experiment in a line: Cytotoxicity against mouse 3T3 cells after 3 hrs by ATPLite assay. It is filed as cell-based. As to conditions: NIH3T3, 3 h. (Cellular ATP, detected with luciferase, serves as a proxy for viable cell number.)
Experiment [2] has as its system NIH3T3. The experiment in a line: Inhibition of PGE2 production in calcium ionophore […] stimulated mouse 3T3 cells after 3 hrs. It is filed as functional, cell-based. As to conditions: NIH3T3, 3 h. The method in brief:
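3T3 cells in DMEM with 10% FBS were seeded at 2 × 10^5 cells/mL, held ~20 h at 37 °C and 5% CO2, then given test substance (DMSO stock, 10 mg/mL) for 3 h. […] (5 mM DMSO stock) was added for 20 min. Supernatant PGE2 was measured by EIA, in triplicate, as % inhibition versus solvent-treated stimulated cells.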

The nature of experiment [3]: Cytotoxicity against mouse P388D1 cells after 24 hrs by ATPLite assay. It is filed as functional, cell-based. As to conditions: P388D1, 24 h. Summed up:
(§1)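 Cells grown in appropriate medium were exposed to test compounds at five concentrations for 24 h (5% CO2). Viability was read as cellular ATP by ATPLite luciferase luminescence and quantified against an ATP standard curve. Samples were run in triplicate, and IC50 was calculated from the concentration series.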

In experiment [4] the test system is Caco-2. The experiment in a line: Cytotoxicity against human Caco-2 cells after 24 hrs by ATPLite assay. As to conditions: Caco-2, 24 h. It is filed as functional, cell-based. The method in brief: as §1
In experiment [5] the test system is HepG2. The experiment in a line: Cytotoxicity against human HepG2 cells after 24 hrs by ATPLite assay. Format: functional, cell-based. As to conditions: HepG2, 24 h. The method in brief: as §1
The test system of experiment [6] is PC-3. The experiment in a line: Cytotoxicity against human PC3 cells after 24 hrs by ATPLite assay. As to conditions: PC-3, 24 h. It is filed as functional, cell-based. The method in brief: as §1
For experiment [7], the system named is MCF7. The experiment in a line: Cytotoxicity against human MCF7 cells after 24 hrs by ATPLite assay. It is filed as functional, cell-based. As to conditions: MCF7, 24 h. Summed up: as §1

In the case of `COc1ccc(C/C=C/CCCCc2ccc(O)cc2)cc1`, the IC50 in experiment [1] came out at 52.8 µM; in experiment [2], 34 µM; in experiment [3], 117 µM; in experiment [4], 44.8 µM; in experiment [5] it was 40.6 µM; in experiment [6], 23.6 µM. The compound also came in with an IC50 in experiment [7] of 56.9 µM.

In the case of `COc1cc(/C=C/C(=O)CC(=O)/C=C/c2ccc(O)c(OC)c2)ccc1O` [CURCUMIN], the IC50 in experiment [3] is 75.7 µM; in experiment [4] it was 48.6 µM; in experiment [5], 43.8 µM; in experiment [6], 22.7 µM; in experiment [7], 51.5 µM.

For orientation: IC50 means the concentration at which inhibition is half-maximal.
